Shown are actives, neighbours in structure and some others; about 1.5% of the full set was active somewhere.
Hsp70 act = transcriptional activators of Hsp70; HeLa Hsp70 promoter luciferase reporter, luminescence; scaled: vehicle 0, proteasome-inhibitor control 100%; activation, % at 10 µM; hit rate 0.04% among 200,000;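 active = activation above the mean across all tested compounds plus 3 SD, cutoff set per campaign, cut at about 5.5% in these data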
Wee1 degr inh = human Wee1 degradation inhibition, primary screen; P30291; HeLa Luc-Wee1K328M stability, luciferase luminescence; 100% = proteasome inhibitor MG132 effect; reporter increase, % at 5 µM; hit rate 1.2% among 220,000; AID 1321;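 active = activation above the mean of all tested compounds plus 3 SD, set per screening run, cut at about 8.8% in these data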;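 also: cells exposed to compound for 20 h before luminescence read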
Pf gamet viab = kills late stage P. falciparum gametocytes. inhibition, % at 10.9 µM. P. falciparum stage V gametocytes, ATP luminescence, 24 h. hit rate 0.065% among 150,000. AID 743093;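 active = inhibition above the mean plus 3 SD of compounds within the control limits, set per campaign, cut at about 38% in these data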
MDM2 E3 inh = Mdm2 E3 ligase (human) inhibition. Q00987. cell-based MDM2 ubiquitination luciferase reporter, 2 h; 0 = plate control, 100 = twice control, blank-subtracted. hit rate 0.11% among 210,000. signal enhancement, % at 5 µM;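 active = signal enhancement of 30% or more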;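 also: luminescence tracks abundance of the self-degrading MDM2-luciferase fusion protein; higher signal means inhibition of MDM2 E3 ligase activity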
Target sequence (Q00987 whole entry, looked up, the tested form may be a part): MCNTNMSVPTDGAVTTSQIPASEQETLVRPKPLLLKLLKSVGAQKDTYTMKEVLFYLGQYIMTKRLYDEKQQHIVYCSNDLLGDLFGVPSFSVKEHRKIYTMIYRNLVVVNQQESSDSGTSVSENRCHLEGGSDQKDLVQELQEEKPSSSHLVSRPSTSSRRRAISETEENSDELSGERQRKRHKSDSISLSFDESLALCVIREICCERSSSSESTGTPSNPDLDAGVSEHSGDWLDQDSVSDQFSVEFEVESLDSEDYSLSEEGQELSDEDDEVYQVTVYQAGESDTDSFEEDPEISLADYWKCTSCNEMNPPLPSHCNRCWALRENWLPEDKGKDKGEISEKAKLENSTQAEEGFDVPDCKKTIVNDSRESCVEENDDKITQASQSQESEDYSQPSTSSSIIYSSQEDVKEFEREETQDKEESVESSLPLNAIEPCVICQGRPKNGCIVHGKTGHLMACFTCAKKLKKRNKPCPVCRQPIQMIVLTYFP
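Assay system: stable mammalian line carrying autodegrading MDM2–luciferase fusion reporter; Input: 2000 cells in each well; Compound dosing: single-point 5 µM; Schedule: 2 h compound exposure at 37 °C; Signal: SteadyLite luciferase luminescence after 15 min room-temperature reagent incubation; Evaluation: % luminescence enhancement versus blank-corrected plate control mean; Benchmarks: plate controls and plate blanks.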
Calpain2 inh = blocks pig calpain II enzyme activity; purified calpain II, fluorogenic peptide substrate, 30 min; inhibition, % at 16 µM; hit rate 0.37% among 220,000;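 active = inhibition above about 50%, limit read from the data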
Wee1 degr conf = confirmation of human Wee1 degradation inhibitors; shares compounds with Wee1 degr inh; HeLa Luc-Wee1K328M degradation, luminescence; vehicle 0%, proteasome-blocked wells 100%; activation, % at 5 µM; hit rate 4% among 1,100; in the data active = activation above about 8.9%
Each line names hits and unclear results; the compound was inactive in the other large screens (follow-up assays come after a bar, where shown).

CCC(CC)N1CCN(C(=O)c2cccc(Cl)c2)CC1	none (no result: Hsp70 act, Wee1 degr inh, MDM2 E3 inh, Calpain2 inh)
COC(=O)C1=C(N)Oc2cc(C)n(Cc3ccncc3)c(=O)c2C1c1cccnc1 (stereo not given)	Wee1 degr inh 14 (no result: Pf gamet viab, MDM2 E3 inh, Calpain2 inh) | Wee1 degr conf inactive
O=S(=O)(c1cccc2nsnc12)N1CCN(C/C=C/c2ccccc2)CC1	Wee1 degr inh 11 (no result: Pf gamet viab) | Wee1 degr conf inactive
N#C/C(C(=O)N1CCOCC1)=C1/SC(Cc2ccccc2Cl)C(=O)N1c1ccccc1 (stereo not given)	Wee1 degr inh 11 (no result: Pf gamet viab) | Wee1 degr conf inactive
COc1ccc(-n2cc(CNCC3CC(=O)N(C4CC4)C3)c(-c3ccccc3Cl)n2)cc1 (stereo not given)	none (no result: Pf gamet viab)
O=C(CN(CC1CCCO1)C(=O)CCC(=O)Nc1ccccn1)NCC1CCCO1 (stereo not given)	none
CCS(=O)(=O)c1ccc(C(=O)NC2CC2)c(Cl)c1Cl	Wee1 degr inh 11 | Wee1 degr conf inactive
CCCCOc1ccc(C(=O)N2CCCCCC2)cc1	none (no result: Pf gamet viab)
CC(C)CCNC(=S)Nc1ccc2nc3n(c(=O)c2c1)CCCCC3	Wee1 degr inh 11 | Wee1 degr conf inactive
CCNS(=O)(=O)c1ccc2c(c1)n(C)c(=O)n2C	none (no result: Pf gamet viab)
COc1cc(NC(=O)c2cc(-c3ccccc3Cl)on2)cc(OC)c1OC	none (no result: Hsp70 act, Wee1 degr inh, MDM2 E3 inh, Calpain2 inh)
CN1CCN(c2ncnc3c2cnn3-c2ccc(Cl)cc2)CC1	Wee1 degr inh 13 (no result: Pf gamet viab) | Wee1 degr conf inactive
COc1cccc(/C=N/NC(=O)CN(C2=NS(=O)(=O)c3ccccc32)c2ccccc2)c1	Wee1 degr inh 12 | Wee1 degr conf inactive
Cn1c(=S)oc2ccccc21	none (no result: Hsp70 act)
O=C(NCCSc1ccccc1)c1ccc(CN2CCOCC2)cc1	Wee1 degr inh 15 (no result: Hsp70 act) | Wee1 degr conf inactive
COc1cccc(N(CC(=O)N/N=C(\C)c2cccs2)S(C)(=O)=O)c1	Wee1 degr inh 38 | Wee1 degr conf inactive
COc1cc(CN2CCN(CCCc3ccccc3)C(CCO)C2)cc(OC)c1O (stereo not given)	none (no result: Hsp70 act, Wee1 degr inh, MDM2 E3 inh, Calpain2 inh)
CCOC(=O)c1ccc2ncc(-c3ccccc3)nc2c1	Wee1 degr inh 18 | Wee1 degr conf inactive
Cn1c(C(=O)Nc2ccc3c(c2)OCCO3)cc2sccc21	Wee1 degr inh 16 (no result: Pf gamet viab) | Wee1 degr conf inactive
COc1ccccc1CC(=O)Nc1ccc(-c2noc(COc3cccc(C)c3C)n2)cc1	Wee1 degr inh 11 (no result: Pf gamet viab) | Wee1 degr conf inactive
CC(=O)Nc1ccc(Cc2nc3c([nH]2)c(=O)n(C)c(=O)n3C)cc1	none (no result: Hsp70 act, Pf gamet viab)
Cn1c(Cc2cccs2)nnc1SC/C=C/c1ccccc1	none (no result: Pf gamet viab)
COc1cc(N/N=C(\C)c2ccc(N)cc2)nc(-c2ccccc2)n1	Wee1 degr inh 12 | Wee1 degr conf inactive
N#C/C(C(=O)NCc1ccco1)=C1/SC(Cc2ccc(Cl)cc2)C(=O)N1c1ccccc1 (stereo not given)	none
O=S(=O)(c1ccc(N2CCCCCC2)nc1)N1CCCC1	Wee1 degr inh 13 (no result: Pf gamet viab) | Wee1 degr conf inactive
COc1ccc(CN(CC(=O)NCc2ccco2)C(=O)CCC(=O)Nc2ccccn2)cc1	none
O=c1c2c(ncn2C2CCCC2)n(Cc2ccccc2)c(=O)n1CCOc1ccccc1	Wee1 degr inh 14 | Wee1 degr conf inactive
O=c1c2c(ncn2C2CCCC2)n(Cc2ccccc2)c(=O)n1CCOc1ccc(Br)cc1	none
O=C(NC(NC(=S)Nc1cc(Cl)ccc1Cl)C(Cl)(Cl)Cl)c1ccco1 (stereo not given)	none
Cc1cccc(-c2nsc(SCC(=O)NCc3ccco3)n2)c1	none
COc1ccc(C2C(C(=O)N3CCCC3)c3cc(OC)c(OC)cc3C(=O)N2C)cc1OC (stereo not given)	none
O=C(O)c1ccc2c(c1)S(=O)(=O)c1cc(Cl)ccc1C2=O	none (no result: Hsp70 act, Wee1 degr inh, MDM2 E3 inh, Calpain2 inh)
CC(Cc1cccnc1)NC(=O)CCc1nnc(-c2ccccc2)o1 (stereo not given)	Wee1 degr inh 19 | Wee1 degr conf inactive
CC(C)c1ccc(O)c(C(=O)c2cnn(-c3ccccc3)c2)c1	none (no result: Hsp70 act, Wee1 degr inh, MDM2 E3 inh, Calpain2 inh)
CCN(CC)S(=O)(=O)c1ccc(C(=O)NCCc2ccccn2)cc1	Wee1 degr inh 12 (no result: Pf gamet viab) | Wee1 degr conf 9.3
C=CCNC(=O)/C=C/c1c(F)cccc1Cl	Wee1 degr inh 13 (no result: Pf gamet viab) | Wee1 degr conf inactive
CC(C)c1ccc(/C=N/NC(=O)c2cc(-c3cccc([N+](=O)[O-])c3)n[nH]2)cc1	none (no result: Hsp70 act)
CC(=O)CC(=O)Nc1nc(C)cc(C)n1	none
COc1ccc(NC(=O)CCC(=O)NCc2ccco2)c([N+](=O)[O-])c1	none (no result: Hsp70 act, Wee1 degr inh, MDM2 E3 inh, Calpain2 inh)
Cc1c(Cl)cccc1NC(=O)CCCn1nc([N+](=O)[O-])cc1C	Wee1 degr inh 15 | Wee1 degr conf inactive
COC(=O)CC(NC(=O)c1ccco1)c1cccc2ccccc12 (stereo not given)	none (no result: Pf gamet viab, MDM2 E3 inh)
O=c1[nH]c2cc3c(cc2cc1CN(Cc1nnnn1CC1CCCO1)C1CCCCC1)OCO3 (stereo not given)	none
OC[C@@H]1CCCN1Cc1nc(-c2cccs2)no1	Wee1 degr inh 11 | Wee1 degr conf inactive
CCC(C)(C)NC(=O)C(c1ccncc1)N(C(=O)Cn1nnc2ccccc21)c1cc2c(cc1C(C)=O)OCO2 (stereo not given)	Wee1 degr inh 14 | Wee1 degr conf inactive
Cc1cccc(-c2nc(CSc3nc4c(c(=O)[nH]3)CCC4)c(C)o2)c1	Wee1 degr inh 11 (no result: Pf gamet viab, MDM2 E3 inh) | Wee1 degr conf inactive
Cc1cc([N+](=O)[O-])nn1CCCC(=O)Nc1ccc(Cl)cc1Cl	none
Cc1cc(C)c2c(N=NN(C)C)[nH]nc2n1	Wee1 degr inh 13 | Wee1 degr conf inactive
CCCCN1CC[C@H]2C=CC[C@@H](C(=O)Nc3nccs3)[C@H]2C1=O	none (no result: Hsp70 act, Wee1 degr inh, MDM2 E3 inh, Calpain2 inh)
O=[N+]([O-])c1cccc(S(=O)(=O)NC2CC3CCC2C3)c1 (stereo not given)	none (no result: Hsp70 act, Wee1 degr inh, MDM2 E3 inh, Calpain2 inh)
COC(=O)c1sc(Nc2ccccc2)nc1C	none
CCOCC(=O)Nc1nc(C)cc(C)n1	Wee1 degr inh 11 | Wee1 degr conf inactive
CC(=O)Nc1cccc(-c2cn3ccccc3n2)c1	Wee1 degr inh 11 | Wee1 degr conf inactive
C#CCOCCOCCOCCNc1nc(N2CCN(C(=O)[C@H](CC(N)=O)n3cc([C@@H](N)C(C)C)nn3)CC2)nc(N2CCN(C(=O)[C@H](CC(N)=O)n3cc([C@@H](N)C(C)C)nn3)CC2)n1	none (no result: Hsp70 act, Wee1 degr inh, MDM2 E3 inh, Calpain2 inh)
Cn1c(SC/C=C/c2ccccc2)nnc1-c1ccco1	Wee1 degr inh 12 (no result: Pf gamet viab) | Wee1 degr conf inactive
COc1ccc(CNCc2cccc3ccccc23)cc1	none (no result: Hsp70 act, Wee1 degr inh, MDM2 E3 inh, Calpain2 inh)
N/C(=N\OC(=O)c1ccco1)c1ccc(Br)cc1	Wee1 degr inh 15 | Wee1 degr conf inactive
CCN1CC(CNCc2cn(-c3ccc(OC)cc3)nc2-c2ccccc2Cl)CC1=O (stereo not given)	Wee1 degr inh 24 | Wee1 degr conf inactive
COc1cc(OC)cc(-c2oc(=O)c3cc(OC)c(OC)cc3c2C(F)(F)F)c1	none (no result: Hsp70 act, Wee1 degr inh, MDM2 E3 inh, Calpain2 inh)
COc1cccc(NC(=O)c2cccc(C)c2[N+](=O)[O-])c1	Wee1 degr inh 14 | Wee1 degr conf inactive
CC(=O)c1sc(NC(=O)c2ccccc2F)nc1-c1ccccc1	Wee1 degr inh 14 | Wee1 degr conf inactive
